Data: ChEMBL document CHEMBL4376899, “Structure-Based Stabilization of Non-native Protein-Protein Interactions of Coronavirus Nucleocapsid Proteins in Antiviral Drug Design” (J Med Chem, 2020)
The source made the active and inactive calls. The calls are words filed in the database; no cut-off is given here.

Columns and labels:
[1] = test system: Middle East respiratory syndrome-related coronavirus; assay: Binding affinity to N-terminal domain of MERS-CoV nucleocapsid protein assessed as interaction with W43 pocket at 10 uM incubated for 1 hr by fluorescence spectral analysis
Summary of the method: (§1)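 1 μM N protein was incubated with 10 μM compound or buffer at 4 °C for 1 h in 50 mM Tris-HCl (pH 8.3), 150 mM NaCl. Tryptophan fluorescence was excited at 280 nm and emission scanned over 300–400 nm.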

[2] = test system: Middle East respiratory syndrome-related coronavirus; assay: Binding affinity to N-terminal domain of MERS-CoV nucleocapsid protein assessed as denaturation melting temperature at 10 uM incubated for 1 hr by fluorescent thermal stability assay (reference value: 42 degC)
[3] = Cytotoxicity in African green monkey Vero E6 cells incubated for 48 hrs by neutral red uptake assay; format: cell-based, Vero C1008; conditions: chlorocebus sabaeus
[4] = Therapeutic index, ratio of CC50 for cytotoxicity in African green monkey VeroE6 cells incubated for 48 hrs by neutral red uptake assay to EC50 for antiviral activity against MERS-CoV infected in African green monkey Vero E6 cells incubated for 48 hrs by neutral red uptake assay; format: toxicity, cell-based, Vero C1008; conditions: read-out: Ratio CC50/EC50
[5] = test system: Middle East respiratory syndrome-related coronavirus; assay: Antiviral activity against MERS-CoV infected in African green monkey Vero E6 cells incubated for 48 hrs by neutral red uptake assay; format: functional, organism-based; conditions: Vero C1008, 48 h
[6] = test system: Middle East respiratory syndrome-related coronavirus; assay: Binding affinity to N-terminal domain of MERS-CoV nucleocapsid protein assessed as maximum dimension at 440 uM by SAXS analysis (reference value: 207 angstrom)
[7] = test system: Middle East respiratory syndrome-related coronavirus; assay: Binding affinity to N-terminal domain of MERS-CoV nucleocapsid protein assessed as radius of gyration at 440 uM by SAXS analysis (reference value: 58 angstrom)
[8] = test system: Middle East respiratory syndrome-related coronavirus; assay: Binding affinity to N-terminal domain of MERS-CoV nucleocapsid protein assessed as induction of blue shift in fluorescence spectrum at 10 uM incubated for 1 hr by fluorescence spectral analysis; summary of the method: as §1
[9] = test system: Vero C1008; assay: Antiviral activity against HCoV EMC/2012 infected in African green monkey Vero E6 cells assessed as reduction in viral titer at 50 uM incubated for 48 hrs by crystal violet staining based viral plaque assay; format: functional; conditions: Human betacoronavirus 2c EMC/2012
[10] = Antiviral activity against HCoV EMC/2012 infected in African green monkey Vero E6 cells assessed as reduction in viral replication at 50 uM incubated for 48 hrs by RT-qPCR analysis; format: functional, Human betacoronavirus 2c EMC/2012, Vero C1008; parameters: scale not given: the % may be the effect or the level left
[11] = test system: Vero C1008; assay: Antiviral activity against HCoV EMC/2012 infected in African green monkey Vero E6 cells assessed as reduction in viral titer at 100 uM incubated for 48 hrs by crystal violet staining based viral plaque assay; format: functional; conditions: Human betacoronavirus 2c EMC/2012
[12] = test system: Vero C1008; assay: Antiviral activity against HCoV EMC/2012 infected in African green monkey Vero E6 cells assessed as reduction in viral replication at 100 uM incubated for 48 hrs by RT-qPCR analysis; format: functional; conditions: Human betacoronavirus 2c EMC/2012
[13] = test system: Vero C1008; assay: Induction of intracellular nucleocapsid protein aggregation in HCoV EMC/2012 infected in African green monkey Vero E6 cells at 50 uM by immunofluorescence microscopy; format: cell-based; conditions: Human betacoronavirus 2c EMC/2012
[14] = test system: Vero C1008; assay: Inhibition of nucleocapsid protein expression in HCoV EMC/2012 infected in African green monkey Vero E6 cells at 100 uM by immunofluorescence microscopy; format: functional; conditions: Human betacoronavirus 2c EMC/2012

Row | Structure (SMILES) | Activity [1] | Tm [2] | CC50 at 48 h [3] | selectivity ratio at 48 h [4] | EC50 [5] | Activity [6] | Activity [7] | Activity [8] | Activity [9] | Activity [10] | Activity [11] | Activity [12] | Activity [13] | inhibition [14]
1 | CN(C)Cc1c[nH]c2ccc(OCc3ccccc3)cc12 | Active | 45 °C | 805 µM | 25.1 | 32.1 µM | 230 Angstrom | 65 Angstrom | Active | Active | 40% | Active | Active | Active | Active
2 | CCc1cccc2c3c([nH]c12)C(CC)(CC(=O)O)OCC3 (stereo not given) [ETODOLAC] | Active | – | 570 µM | – | > 100 µM | – | – | – | – | – | – | – | – | –
3 | O=C(OCc1ccccc1)N1c2ccccc2CC1CO (stereo not given) | Active | – | 460 µM | – | > 100 µM | – | – | – | – | – | – | – | – | –
